XBP1 UPR activ – activators of adaptive XBP1 UPR arm, primary screen, cell-based, CHO-XBP1 luciferase reporter, luminescence, uHTS; AID 463104, 2010; 330,000 compounds, 0.33% hits; IRE1-XBP1 UPR activation; percent of tunicamycin response, DMSO as zero; activation, % at 20 µM;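 active = versus positive control, 20 µM dose yields 30% or more activation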;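 also: 100% = tunicamycin at 10 µg/mL and 0% = DMSO only wells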
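Material: CHO cell line with stable XBP1 luciferase reporter; schedule: 16-18 h cell attachment at 37 °C, then 6 h compound exposure; signal: glow luminescence from Steady-Glo reagent; medium: serum-containing F12 medium, 10% FBS; benchmarks: tunicamycin 10 µg/mL and vehicle-only wells; read-out: percent activation relative to tunicamycin reference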
T cell HTS – modulators of CD8 T cell-vesicle binding, primary screen, mouse 2C CD8+ T cells, flow cytometry. 2C CD8+ T cell-vesicle binding; stronger effect = lower value. response (vesicle binding), % at 7 µM. 330,000 compounds, 0.068% hits. AID 2052, 2009;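 active = response, share of CD8 T cells binding vesicles, and their 90th percentile fluorescence all below set limits, cut at about 80% in these data, passing the limit was not always enough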;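 also: values below 100% mean blocked vesicle binding to the CD8+ T cells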
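Incubation: binding step 1.5 h, 37 °C, antibody labelling 20 min, ice; system: murine 2C transgenic CD8+ T lymphocytes; technique: cytometric PE anti-B7-1 and Alexa647 anti-CD8 signals after 1% paraformaldehyde fixation; also added: QL9-charged Drosophila Ld/ICAM-1/B7-1 vesicles; control set: naked versus QL9-loaded vesicles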
Beta2AR agonist – beta2AR agonists driving receptor internalization, primary screen, cell-based, FAP fluorogen, flow cytometry; Beta-2 adrenergic receptor (Homo sapiens), P07550; response, % (test concentration not listed); Am2.2-beta2AR cells; 340,000 compounds, 0.43% hits; AID 504454, 2011;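 active = response above a set limit, near 3 SD of response in nonfluorescent compounds, cut at about 42% in these data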
Target sequence (P07550 whole entry, looked up): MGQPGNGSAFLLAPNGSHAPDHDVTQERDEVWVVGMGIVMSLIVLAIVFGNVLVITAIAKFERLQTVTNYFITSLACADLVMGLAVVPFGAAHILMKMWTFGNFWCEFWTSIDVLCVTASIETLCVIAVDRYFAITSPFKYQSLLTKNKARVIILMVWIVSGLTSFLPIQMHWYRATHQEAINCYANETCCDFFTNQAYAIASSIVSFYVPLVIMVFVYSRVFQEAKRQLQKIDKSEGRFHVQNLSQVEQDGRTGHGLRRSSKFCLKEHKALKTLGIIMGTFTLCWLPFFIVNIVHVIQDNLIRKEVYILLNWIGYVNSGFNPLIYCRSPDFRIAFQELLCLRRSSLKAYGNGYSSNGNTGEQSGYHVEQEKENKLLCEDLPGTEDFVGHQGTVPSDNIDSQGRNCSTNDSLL
UPR CHOP act – activators of apoptotic CHOP UPR arm, primary screen, cell-based, CHO-CHOP luciferase reporter, luminescence, uHTS; UPR activation; percent of tunicamycin response over DMSO baseline; activation, % at 10 µM; 330,000 compounds, 0.34% hits;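 active = at 10 µM dose, activation of 40% or more, normalized to positive control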;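 also: 100% = tunicamycin at 10 µg/mL and 0% = DMSO alone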
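System: CHO-CHOP luciferase reporter cell line | Buffer or medium: F12 medium containing 10% fetal bovine serum | Doses: One dose, 10 µM in 0.5% DMSO | Times: 6 h compound exposure at 37 °C after overnight seeding | Signal: Luciferase luminescence | Read-out: % activation vs tunicamycin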
UPR CHOP confirm – activators of apoptotic CHOP UPR arm, confirmation, cell-based, CHO-CHOP luciferase reporter, single concentration; shares compounds with UPR CHOP act; CHO-CHOP cells, CHOP-luciferase reporter luminescence; percent of tunicamycin response, DMSO as zero; activation, % at 10 µM; 1,000 compounds, 64% hits; in the data active = activation above about 33%;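 also: 0% = DMSO wells and 100% = tunicamycin 10 µg/mL wells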
XBP1 UPR conf – IRE1-XBP1 UPR arm activators, confirmation, cell-based, CHO-XBP1 luciferase reporter, luminescence, single concentration; shares compounds with XBP1 UPR activ; activation, % at 20 µM; 1,000 compounds, 63% hits;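 active = reporter signal at least 30% of the positive control's activation in two or more of four replicate wells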;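 also: plate controls were DMSO negative control for no effect and tunicamycin 10 µg/mL positive control for full effect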
B2AR ag CP1 – beta2AR agonists via receptor internalization, confirmation, cell-based, FAP fluorogen, flow cytometry, single point, cherry pick 1 | shares compounds with Beta2AR agonist | Am2.2-beta2AR cells, FAP surface receptor; stronger effect = lower value | percent response (surface receptor), % at 10 µM | 1,100 compounds, 25% hits | AID 540358, 2011;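 active = surface receptor percent response at or below 58%, roughly 3 SD from nonfluorescent compounds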
B2AR FAP counter – fluorescence artifact in beta-2AR agonist FAP counterscreen; shares compounds with Beta2AR agonist; Am2.2 cells, FAP fluorogen flow cytometry; stronger effect = lower value; calls only at 10 µM; 1,100 tested, under 10 active; AID 588765;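 active = percent response below a set limit in fluorescence channel 1 and below 50% in channel 8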
The depositor's hits bear a star. An excerpt weighted towards active compounds, which were near 1% of everything screened.

For COc1ccc(S(=O)(=O)N(Cc2cccnc2)Cc2cc3ccccc3[nH]c2=O)cc1 the results were XBP1 UPR activ -9, T cell HTS 444, Beta2AR agonist -5, UPR CHOP act 5, B2AR ag CP1 152 and B2AR FAP counter inactive.
Screening O=C(NN1CCOCC1)c1ccccc1NS(=O)(=O)c1ccc(F)cc1F returned XBP1 UPR activ 0, T cell HTS 548, Beta2AR agonist 0 and UPR CHOP act 0.
`CCCCOc1ccc(C(=O)Nc2ccc3c(c2)C(=O)NC3=O)cc1` gave XBP1 UPR activ 3, T cell HTS inactive, Beta2AR agonist 4 and UPR CHOP act -1.
COCCn1c(SCc2nc3ccccc3c(=O)[nH]2)nc2ccccc2c1=O was read as XBP1 UPR activ -2, T cell HTS 338, Beta2AR agonist -2 and UPR CHOP act -1.
Screening Cc1ccc(-c2csc3ncnc(Sc4nnc(CN5CCCCCC5=O)o4)c23)cc1 returned XBP1 UPR activ -6, T cell HTS 413, Beta2AR agonist 42*, UPR CHOP act 82*, UPR CHOP confirm 80*, B2AR ag CP1 87 and B2AR FAP counter inactive.
CN1CCN(CCc2nc3cc(NC(=O)COc4ccccc4)ccc3n2C)CC1 was read as XBP1 UPR activ 1, T cell HTS 400, Beta2AR agonist -17, UPR CHOP act 0, B2AR ag CP1 129 and B2AR FAP counter inactive.
For COc1ccc(CC(=O)Nc2ccc(-c3noc(-c4ccc(Cl)cc4)n3)cc2)cc1 the results were XBP1 UPR activ 76*, T cell HTS inactive, Beta2AR agonist -3, UPR CHOP act 79*, UPR CHOP confirm 13 and XBP1 UPR conf 22.
`Cc1ccc(-c2nc(NC(=O)c3nn(C)cc3[N+](=O)[O-])sc2C)cc1` gave XBP1 UPR activ 8, T cell HTS 304, Beta2AR agonist 104*, UPR CHOP act 100*, UPR CHOP confirm 59*, B2AR ag CP1 9.7* and B2AR FAP counter inactive.
CC1=C(/C=C/C(C)=C/C=C/C(C)=C/C(=O)Nc2ccc(O)cc2)C(C)(C)CCC1 was read as XBP1 UPR activ 54*, T cell HTS 422, Beta2AR agonist 9, UPR CHOP act 93*, UPR CHOP confirm 131* and XBP1 UPR conf 55*.
Screening N#Cc1cc([N+](=O)[O-])c(-n2nnc3ccccc32)c([N+](=O)[O-])c1 returned XBP1 UPR activ -6, T cell HTS 332, Beta2AR agonist 55*, UPR CHOP act 122*, UPR CHOP confirm 74*, B2AR ag CP1 103 and B2AR FAP counter inactive.
Screening Oc1ccc(/C=N/Nc2ncnc3c2ncn3Cc2ccccc2)cc1O returned XBP1 UPR activ 136*, T cell HTS 385, Beta2AR agonist 19, UPR CHOP act 223*, UPR CHOP confirm 67* and XBP1 UPR conf 76*.
`Cc1ccc(CNC(=O)Nc2ccc3c(c2)N(C)C(=O)CS3)cc1` gave XBP1 UPR activ -2, T cell HTS 199, Beta2AR agonist -3 and UPR CHOP act -1.
`CCOC(=O)c1sc(NC(=O)CN2C(=O)NC3(CCC(C)CC3)C2=O)c(C(=O)OCC)c1C` (stereo unspecified) gave XBP1 UPR activ 31*, T cell HTS 324, Beta2AR agonist 0, UPR CHOP act 12 and XBP1 UPR conf 24.
For COC(CSc1nc(N)c2c3c(sc2n1)CN(C)CC3)OC the results were XBP1 UPR activ 2, T cell HTS 305, Beta2AR agonist 13 and UPR CHOP act 1.
For CCOc1cc(N2CCOCC2)c(OCC)cc1NC(=O)C(C)Oc1ccccc1 (stereo unspecified) the results were XBP1 UPR activ -1, T cell HTS 151, Beta2AR agonist 6 and UPR CHOP act -2.
Screening COc1cc(C(=O)Oc2ccc3c(c2)OCC3=O)cc(OC)c1OC returned XBP1 UPR activ 43*, T cell HTS 258, Beta2AR agonist 10, UPR CHOP act 46*, UPR CHOP confirm 0 and XBP1 UPR conf 17.
Screening CCOC(=O)c1c(NC(=O)c2cc(-c3ccc(O)cc3)on2)sc(C(C)=O)c1C returned XBP1 UPR activ 84*, T cell HTS 207, Beta2AR agonist 5, UPR CHOP act 78*, UPR CHOP confirm 24 and XBP1 UPR conf 43*.
Screening COC(=O)C1=C(C)N(CC(C)C)C(=O)C1 returned XBP1 UPR activ -4, T cell HTS 273, Beta2AR agonist 0 and UPR CHOP act -2.
`CC(C)C(=O)Nc1ccc(Cl)cc1-c1nc2ccccc2[nH]c1=O` gave XBP1 UPR activ 3, T cell HTS 208, Beta2AR agonist -7 and UPR CHOP act 0.
Cc1ccc2cccc(NS(=O)(=O)c3ccccc3)c2n1 was read as XBP1 UPR activ 0, T cell HTS 231, UPR CHOP act 446*, UPR CHOP confirm 94*, B2AR ag CP1 119 and B2AR FAP counter inactive.
`CCOC(=O)C1CCCN(C(=O)c2ccc(Cl)cc2)C1` (stereo unspecified) gave XBP1 UPR activ -1, T cell HTS 244, Beta2AR agonist 8 and UPR CHOP act 2.
C#CCOCCOCCOCCNc1nc(N2CCN(C(=O)CCCCCCCCCCNC(=O)[C@@H](CCSC)n3cc(CCO)nn3)CC2)nc(N2CCN(C(=O)CCCCCCCCCCNC(=O)[C@H]([C@@H](C)CC)n3cc(CCCCCN)nn3)CC2)n1 was read as XBP1 UPR activ 4, T cell HTS inactive and UPR CHOP act 1.
Screening O=C(CO/N=C/c1ccc(OC(F)F)cc1)NC1CCCCC1 returned XBP1 UPR activ -4, T cell HTS 297, Beta2AR agonist -1 and UPR CHOP act -1.
Screening CCc1cccc(C)c1NC(=S)N(CCOC)C(C)c1ccco1 (stereo unspecified) returned XBP1 UPR activ -2, T cell HTS 84, Beta2AR agonist -3 and UPR CHOP act 0.

Assay outcomes (PubChem)
